SENP1 FRET inh: inhibitors of human SENP1 SUMO protease catalytic domain. Q9P0U3. recombinant SENP1 catalytic domain, CyPet-SUMO1-YPet FRET cleavage. 0.21% of 360,000 active. inhibition, % at 10 µM;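 active = inhibition at least 30% at 10 µM, raw YFP signal under a set limit, fluorescence ratio 0.5 to 1.5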;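 also: 0% = enzyme with DMSO and 100% = no enzyme wells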
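Test system: recombinant human SENP1 catalytic domain, His6-tagged / Medium: pH 8 Tris buffer with EDTA, NaCl, BME, BSA, NP40, catalase / Also added: SUMO1 FRET substrate flanked by Cypet and Ypet, 25 nM / Times: 50 min reaction at room temperature / Signal: FRET, CFP and YFP emission / Control set: no-enzyme low control and enzyme-plus-DMSO high control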
GRK2 aptamer HTS: blocks RNA aptamer binding to human GRK2 | inhibition of aptamer binding, % at 10 µM | AID 488847 | 0.59% of 330,000 active | bead flow cytometry, FAM-aptamer displacement from GRK2;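 active = inhibition of aptamer binding above 40%, roughly 3 SD of noise, on plates passing a quality check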;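 also: median bead fluorescence of bound FAM aptamer so fluorescent compounds give negative values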
Target sequence (P25098 whole entry, looked up): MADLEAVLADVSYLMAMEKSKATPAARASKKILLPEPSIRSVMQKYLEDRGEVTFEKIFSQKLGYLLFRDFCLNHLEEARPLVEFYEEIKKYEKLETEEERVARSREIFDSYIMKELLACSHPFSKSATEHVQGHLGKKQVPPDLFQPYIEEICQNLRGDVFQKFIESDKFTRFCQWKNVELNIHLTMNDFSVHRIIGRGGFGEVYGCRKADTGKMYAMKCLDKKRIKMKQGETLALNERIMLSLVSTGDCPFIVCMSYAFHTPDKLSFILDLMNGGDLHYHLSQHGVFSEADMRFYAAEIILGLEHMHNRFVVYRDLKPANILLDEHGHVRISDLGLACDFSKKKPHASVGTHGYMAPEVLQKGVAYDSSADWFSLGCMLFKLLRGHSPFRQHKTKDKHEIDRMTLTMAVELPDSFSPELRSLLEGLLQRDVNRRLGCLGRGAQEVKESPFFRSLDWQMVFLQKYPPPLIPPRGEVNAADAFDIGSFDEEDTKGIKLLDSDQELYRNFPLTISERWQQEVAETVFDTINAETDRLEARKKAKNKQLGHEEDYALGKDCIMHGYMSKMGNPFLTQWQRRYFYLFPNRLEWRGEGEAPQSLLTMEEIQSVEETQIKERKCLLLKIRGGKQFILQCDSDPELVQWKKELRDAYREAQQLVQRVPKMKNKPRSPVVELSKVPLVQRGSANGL
B2AR ag: agonists of human beta-2 adrenergic receptor inducing internalization. P07550. Am2.2-beta2AR cells, FAP receptor internalization, flow cytometry. response, % (concentration not given with the values). 0.43% of 340,000 active. AID 504454;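 active = response above a set limit, near 3 SD of response in nonfluorescent compounds, cut at about 42% in these data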
NadD block: NadD (S. aureus) enzyme inhibition; purified NadD enzyme, colorimetric absorbance read-out; inhibition, % at 20 µM; 0.78% of 360,000 active; AID 602399; in the data active = inhibition above about 26%
ABHD5-PLIN5 inh: inhibitors of human ABHD5-perilipin-5 interaction; Split G. princeps luciferase complementation, luminescence, 4 h; inhibition, % at 4 µM; 0.78% of 360,000 active; AID 602281;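 active = inhibition above the mean inhibition across every tested compound plus 3 SD, cut at about 22% in these data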;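 also: 0% = DMSO only wells and the 100% control is not disclosed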
SENP1 conf: SENP1 (human) inhibition, single concentration confirmation | shares compounds with SENP1 FRET inh | recombinant SENP1, CyPet-SUMO1-YPet FRET cleavage | inhibition, % at 10 µM | 34% of 520 active | AID 651678; in the data active = inhibition mostly above about 35%, no sharp cut-off; inactive = mostly below about 32%;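 also: 0% = enzyme with DMSO and 100% = no enzyme control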
SENP1 kin conf: confirmation of human SENP1 SUMO protease inhibitors, kinetic; shares compounds with SENP1 FRET inh; recombinant SENP1, CyPet-SUMO1-YPet FRET kinetic cleavage; inhibition, % at 10 µM; 26% of 520 active; AID 651690; in the data active = inhibition mostly above about 32%, no sharp cut-off; inactive = mostly below about 29%;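 also: 0% = DMSO with enzyme and 100% = no enzyme substrate only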
The depositor's hits bear a star; . = not tested or not shown. In the library only some 2.5% were active in any assay of this set; here they are far more common.

SMILES | SENP1 FRET inh | GRK2 aptamer HTS | B2AR ag | NadD block | ABHD5-PLIN5 inh | SENP1 conf | SENP1 kin conf
OCC(O)C1OC(c2ccccc2)OC(CO)C1O (stereo not drawn) | 1 | . | -7 | -2 | 6 | . | .
CCOc1cc([N+](=O)[O-])cc2c1C(=O)Nc1ccccc1O2 | 54* | 0 | -103 | 8 | -1 | 26 | 17
COc1ccccc1CNC(=O)c1cc(S(=O)(=O)N2CCOCC2)cn1C | 1 | 0 | -9 | 1 | -1 | . | .
CCN1CCN(CCNC(=O)c2ccc(CS(=O)c3ccc(Br)cc3)o2)CC1 (stereo not drawn) | 1 | 0 | 1 | -5 | 0 | . | .
Cc1nc2cc(-c3ccsc3-n3c(C)ccc3C)[nH]n2c(=O)c1Cl | -4 | 0 | 4 | 16 | 0 | . | .
COc1cc(Nc2nc3c(N)cc(C(F)(F)F)cc3nc2-c2ccccc2)cc(OC)c1OC | 46* | . | 6 | 7 | -1 | 2 | 3
Cc1cc(C(=O)NN)c2cc(Br)ccc2n1 | 1 | 0 | 1 | 0 | 1 | . | .
CSCCC(NC(=O)c1cccc(C)c1)C(=O)Nc1sccc1C(N)=O (stereo not drawn) | -11 | 1 | -5 | 1 | -6 | . | .
CCCCC(=O)OCC(=O)C1(O)Cc2c(O)c3c(c(O)c2C(OC2CC(NC(=O)C(F)(F)F)C(O)C(C)O2)C1)C(=O)c1c(OC)cccc1C3=O (stereo not drawn) | 95* | . | -549 | -9 | -9 | 27 | 12
O=C(CN1C(=O)NC(Cc2c[nH]c3ccccc23)C1=O)Nc1ccc(Br)cc1F (stereo not drawn) | 3 | 0 | -5 | -3 | -1 | . | .
O=[N+]([O-])c1ccc(Nc2ccccc2O)c([N+](=O)[O-])c1 | 50* | . | . | -2 | -3 | 31 | 17
CCOC(=O)c1c(=O)n(O)c2ccc(C)cc2[n+]1[O-] | 47* | 0 | 7 | 2 | 3 | 10 | 9
O=C(CSc1c2c(nc3cc(Cl)ccc13)CCCC2)NCCN1CCOCC1 | -2 | 0 | -13 | -1 | 15 | . | .
CCn1c(/C=C/c2cc(Br)ccc2O)nc2ccccc2c1=O | 78* | 3 | 13 | 1 | 0 | 36* | 33
COc1ccc(Nc2nnc(SCc3cc(=O)n4ccsc4n3)s2)cc1 | 31* | 0 | 5 | -4 | -2 | 37* | 32
COc1ccccc1C(=O)NCC(=O)OCc1nnc(-c2ccccc2)o1 | -1 | . | . | -4 | 5 | . | .
N#CCCN(C(=O)COC(=O)CCc1c[nH]c2ccccc12)c1ccccc1 | 1 | 0 | 0 | -3 | 4 | . | .
Cc1ccc(S(=O)(=O)N2CCCC2)cc1C(=O)N1CCC(C)CC1 | 0 | 0 | 2 | -7 | -2 | . | .
COc1cc([N+](=O)[O-])cc(/C=N/NC(=O)c2cc(-c3ccccc3)nc3ccccc23)c1O | 50 | 1 | 2 | 24 | -2 | . | .
O=S(=O)(N/N=C/c1ccc(N2CCOCC2)cc1)c1ccccc1 | 37* | 0 | 1 | 5 | 5 | 32 | 25
COc1cccc(/C=N/Nc2ccc([N+](=O)[O-])cc2)c1O | -23 | 2 | 17 | -2 | -2 | . | .
COc1cccc2c1-c1c(O)cccc1C2=O | 31* | 0 | -5 | -8 | 4 | 42* | 26
CCOc1ccc(S(=O)(=O)N2CCCCC2)cc1NC(=O)c1c(CC)noc1C | 0 | 0 | 12 | -5 | 7 | . | .
CCn1c(SCC(=O)Nc2nc(-c3ccc(C)cc3)cs2)nnc1-c1ccccc1 | 2 | 0 | -1 | 14 | 1 | . | .
CN=C1S/C(=C\c2ccc(SC)cc2)C(=O)N1C | -4 | 0 | -11 | 0 | 13 | . | .
SMILES | SENP1 FRET inh | GRK2 aptamer HTS | B2AR ag | NadD block | ABHD5-PLIN5 inh | SENP1 conf | SENP1 kin conf
Cc1ccccc1NC(=O)c1c(C)[nH]c(=S)c(C#N)c1-c1ccc(Cl)cc1 | 50* | 0 | 0 | 18 | -4 | 5 | 8
CCOC(=O)C1=C(c2ccccc2)NC(=O)NC1c1cc(Cl)c(O)c(OC)c1 (stereo not drawn) | 32* | 1 | 11 | 0 | -3 | 30 | 23
O=C(N/N=C/c1ccc(-c2ccccc2[N+](=O)[O-])o1)c1cncc(Br)c1 | -7 | 1 | -5 | 0 | -27 | . | .
COc1ccc(/C=C(\NC(=O)c2ccc(OC)cc2)C(=O)Nc2ccc(C(=O)O)cc2)cc1 | -1 | 1 | 0 | -5 | -1 | . | .
CCOC(=O)Cn1c(=O)c(-c2cc(Br)ccc2N)nc2ccccc21 | 86* | 1 | -9 | 0 | 8 | 16 | 15
Nc1cc([N+](=O)[O-])ccc1Nc1ccccc1 | 56* | 2 | 4 | -3 | 2 | 39* | 15
CN(C)c1ccc(C(CNS(=O)(=O)c2ccc3ccccc3c2)c2c[nH]c3ccccc23)cc1 (stereo not drawn) | 4 | 0 | -2 | 22 | 1 | . | .
CCc1ccc2nc(SCC(=O)Nc3ccccc3N3CCOCC3)c(C#N)cc2c1 | 48* | 0 | 0 | 2 | -5 | 21 | 17
CC(=O)Oc1ccc(Cl)cc1/C=C/c1ccc2ccccc2n1 | 34* | 0 | 3 | 3 | -3 | 38* | 16
CCOc1ccc(C2C(C#N)=C(N)Oc3cc(C)n(Cc4ccco4)c(=O)c32)cc1OC (stereo not drawn) | 1 | 0 | -3 | -2 | 17 | . | .
O=C(CN1CCSC1=NCc1ccccc1)c1ccc(Cl)c(Cl)c1 | 40* | 0 | 0 | -6 | 3 | -13 | -5
Cc1cc(C)n2c(Nc3c(C)cccc3C)c(-c3ccccn3)nc2n1 | 63* | . | . | 5 | -5 | 29 | 16
COc1cccc(-c2nc(NCCN3CCOCC3)c3ccccc3n2)c1O | 1 | 3 | 12 | 3 | 7 | . | .
CC(C)Oc1cccc(C(=O)NC(=S)Nc2ccc3c4c(cccc24)CC3)c1 | 37* | 1 | -38 | 2 | -4 | 6 | 2
O=C(O)CCCCCNC(=O)CSc1nnc(-c2ccco2)n1-c1ccccc1 | -1 | 0 | -3 | -2 | 4 | . | .
O=C(NC[C@@H]1CCCO1)c1cccc2c1C(=O)c1ccc(N3CCOCC3)cc1S2(=O)=O | 76* | 0 | 1 | -1 | 5 | 64* | 41*
O=C(CCc1ccco1)CCc1ccco1 | -2 | . | 6 | 7 | 6 | . | .
COc1cc(S(=O)(=O)Nc2ccc3c(c2)C(=O)N(C)C3=O)ccc1NC(C)=O | 54* | 4 | -1 | 0 | 3 | 41* | 43*
COc1ccc(OCC(=O)NNC(=O)c2cccs2)cc1 | 1 | 0 | 2 | -1 | 1 | . | .
O=C(N/N=C/c1ccc(N2CCOCC2)cc1)c1ccc(O)cc1 | 34* | 4 | 1 | -4 | -3 | 25 | 17
Cc1nc(-c2ccc(F)cc2)c(CC(=O)N2CCN(S(=O)(=O)c3cccc([N+](=O)[O-])c3)CC2)s1 | 35* | . | 12 | -2 | 4 | 10 | 2

Bioassay records from PubChem BioAssay.
